In ChEMBL document CHEMBL1153878, “Hansch analysis of veratric acid derivatives as antimicrobial agents” (2009):
Values after ≈ are worked out from the molar mass of the structure shown.

Key:
Format in all cases: functional
Staphylococcus aureus = experiment: Antibacterial activity against Staphylococcus aureus MTCC 1430 by serial dilution method; parameters: -logMIC: scale not given here; settings: for MIC: Staphylococcus aureus, MTCC 1430, read-out: MIC
Method in brief: (§1)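 Tube serial dilution in 1 ml sterile double strength nutrient broth I.P., test range […] per ml. Inoculum: […] of a saline suspension at 10⁵ cfu/ml from a fresh 24-h culture, grown in double strength nutrient broth at 37 ± 1 °C. […] Exact MIC refined by further dilution of the stock.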

Bacillus subtilis = experiment: Antibacterial activity against Bacillus subtilis MTCC 2423 by serial dilution method; parameters: -logMIC: unit not given here; settings: for MIC: Bacillus subtilis, MTCC 2423, read-out: MIC; method in brief: as §1
Escherichia coli = experiment: Antibacterial activity against Escherichia coli MTCC 739 by serial dilution method; parameters: -logMIC: scale not given here; settings: for MIC: Escherichia coli, MTCC 739, read-out: MIC; method in brief: as §1
Candida albicans = experiment: Antifungal activity against Candida albicans MTCC 227 by serial dilution method; parameters: -logMIC: unit not given here; settings: for MIC: Candida albicans, MTCC 227, read-out: MIC
Aspergillus niger = experiment: Antifungal activity against Aspergillus niger MTCC 2425 by serial dilution method; parameters: -logMIC: scale not given here; settings: for MIC: Aspergillus niger, MTCC 2425, read-out: MIC

| Structure (SMILES) | MIC (Staphylococcus aureus) | MIC (Bacillus subtilis) | MIC (Escherichia coli) | MIC (Candida albicans) | MIC (Aspergillus niger) | -logMIC (Staphylococcus aureus) | -logMIC (Bacillus subtilis) | -logMIC (Escherichia coli) | -logMIC (Candida albicans) | -logMIC (Aspergillus niger) |
| --- | --- | --- | --- | --- | --- | --- | --- | --- | --- | --- |
| COc1ccc(C(=O)Nc2cccc(C)c2)cc1OC | 17 µg/mL (≈ 62.7 µM) | 13 µg/mL (≈ 47.9 µM) | 17 µg/mL (≈ 62.7 µM) | 10 µg/mL (≈ 36.9 µM) | 12.5 µg/mL (≈ 46.1 µM) | 1.2 | 1.31 | 1.2 | 1.42 | 1.35 |
| COc1ccc(C(=O)Nc2ccc(Br)cc2)cc1OC | 19 µg/mL (≈ 56.5 µM) | 13 µg/mL (≈ 38.7 µM) | 19 µg/mL (≈ 56.5 µM) | 15 µg/mL (≈ 44.6 µM) | 12.5 µg/mL (≈ 37.2 µM) | 1.25 | 1.4 | 1.25 | 1.34 | 1.44 |
| COc1ccc(C(=O)Nc2cccc(O)c2)cc1OC | 17 µg/mL (≈ 62.2 µM) | 15 µg/mL (≈ 54.9 µM) | 19 µg/mL (≈ 69.5 µM) | 12 µg/mL (≈ 43.9 µM) | 12 µg/mL (≈ 43.9 µM) | 1.2 | 1.26 | 1.16 | 1.36 | 1.36 |
| COC(=O)c1ccc(OC)c(OC)c1 [VERATRIC ACID METHYL ESTER] | 18 µg/mL (≈ 91.7 µM) | 12 µg/mL (≈ 61.2 µM) | 18 µg/mL (≈ 91.7 µM) | 12 µg/mL (≈ 61.2 µM) | 14 µg/mL (≈ 71.4 µM) | 1.04 | 1.2 | 1.04 | 1.2 | 1.15 |
| COc1ccc(C(=O)O)cc1OC [VERATRIC ACID] | 18 µg/mL (≈ 98.8 µM) | 9 µg/mL (≈ 49.4 µM) | 16 µg/mL (≈ 87.8 µM) | 11 µg/mL (≈ 60.4 µM) | 14 µg/mL (≈ 76.8 µM) | 1.01 | 1.31 | 1.06 | 1.22 | 1.11 |

The next lines start with results.

| MIC (Staphylococcus aureus) | MIC (Bacillus subtilis) | MIC (Escherichia coli) | MIC (Candida albicans) | MIC (Aspergillus niger) | Structure (SMILES) | -logMIC (Staphylococcus aureus) | -logMIC (Bacillus subtilis) | -logMIC (Escherichia coli) | -logMIC (Candida albicans) | -logMIC (Aspergillus niger) |
| --- | --- | --- | --- | --- | --- | --- | --- | --- | --- | --- |
| 17 µg/mL (≈ 56.2 µM) | 11.5 µg/mL (≈ 38 µM) | 21 µg/mL (≈ 69.5 µM) | 14 µg/mL (≈ 46.3 µM) | 13 µg/mL (≈ 43 µM) | COc1ccc(C(=O)Nc2ccc([N+](=O)[O-])cc2)cc1OC | 1.25 | 1.41 | 1.16 | 1.32 | 1.35 |
| 17 µg/mL (≈ 59.2 µM) | 13 µg/mL (≈ 45.2 µM) | 17 µg/mL (≈ 59.2 µM) | 15 µg/mL (≈ 52.2 µM) | 14 µg/mL (≈ 48.7 µM) | COc1ccccc1NC(=O)c1ccc(OC)c(OC)c1 | 1.23 | 1.34 | 1.23 | 1.29 | 1.32 |
| 18.5 µg/mL (≈ 68.2 µM) | 13 µg/mL (≈ 47.9 µM) | 17 µg/mL (≈ 62.7 µM) | 13 µg/mL (≈ 47.9 µM) | 12.5 µg/mL (≈ 46.1 µM) | COc1ccc(C(=O)Nc2ccc(C)cc2)cc1OC | 1.15 | 1.31 | 1.2 | 1.32 | 1.35 |
| 18 µg/mL (≈ 62.6 µM) | 12 µg/mL (≈ 41.8 µM) | 19 µg/mL (≈ 66.1 µM) | 12.5 µg/mL (≈ 43.5 µM) | 11.5 µg/mL (≈ 40 µM) | COc1ccc(NC(=O)c2ccc(OC)c(OC)c2)cc1 | 1.2 | 1.38 | 1.18 | 1.36 | 1.4 |
| 18 µg/mL (≈ 59.5 µM) | 10.5 µg/mL (≈ 34.7 µM) | 13 µg/mL (≈ 43 µM) | 16 µg/mL (≈ 52.9 µM) | 13 µg/mL (≈ 43 µM) | COc1ccc(C(=O)Nc2cccc([N+](=O)[O-])c2)cc1OC | 1.22 | 1.46 | 1.36 | 1.27 | 1.36 |
